pIC50: −log10 of the molar value.
System: Cucumis sativus
Assay: Herbicidal activity against Cucumis sativus (cucumber) seeds assessed as inhibition of cucumber root at 28 degC for 3 days with 10 hr of lighting and 14 h in the dark
Format: functional, organism-based
How it was run: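 Compound dissolved in acetone with a drop of Tween 80, then diluted with water to the required concentrations. Five mL was applied to filter paper in Petri dishes, with 10 cucumber seeds pre-soaked in water for 6 h. Taproot length was read at 72 h as percent inhibition versus control. Three replicates at each of five or six concentrations; IC50 by log-probit regression.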

| SMILES | pIC50 |
| --- | --- |
| COP(=O)(OC)C(C)OC(=O)COc1ccc(Cl)cc1 (stereo not drawn) | 6.37 |
| COP(=O)(OC)C(C)OC(=O)COc1ccc(Cl)cc1C (stereo not drawn) | 6.36 |
| COP(=O)(OC)C(C)OC(=O)COc1ccc(Cl)c(C)c1 (stereo not drawn) | 5.53 |
| COP(=O)(OC)C(C)OC(=O)COc1cc(C)ccc1Cl (stereo not drawn) | 4.31 |
| COP(=O)(OC)C(C)OC(=O)COc1cccc(Cl)c1Cl (stereo not drawn) | 3.68 |
| COP(=O)(OC)C(C)OC(=O)COc1cccc(F)c1 (stereo not drawn) | 3.95 |
| COP(=O)(OC)C(C)OC(=O)COc1ccc(F)cc1 (stereo not drawn) | 5.82 |
| COP(=O)(OC)C(OC(=O)COc1cccc(F)c1)C(Cl)(Cl)Cl (stereo not drawn) | 4.08 |
| COP(=O)(OC)C(OC(=O)COc1ccc(F)cc1)C(Cl)(Cl)Cl (stereo not drawn) | 5.93 |
| COP(=O)(OC)C(OC(=O)COc1ccc(Cl)cc1)C(Cl)(Cl)Cl (stereo not drawn) | 6.14 |
| COP(=O)(OC)C(OC(=O)COc1c(Cl)cccc1Cl)C(Cl)(Cl)Cl (stereo not drawn) | 3.94 |
| COP(=O)(OC)C(OC(=O)COc1cccc(Cl)c1Cl)C(Cl)(Cl)Cl (stereo not drawn) | 4.15 |
| COP(=O)(OC)C(OC(=O)COc1ccc(Cl)cc1C)C(Cl)(Cl)Cl (stereo not drawn) | 6.40 |
| COP(=O)(OC)C(OC(=O)COc1ccc(Cl)c(C)c1)C(Cl)(Cl)Cl (stereo not drawn) | 5.46 |
| COP(=O)(OC)C(OC(=O)COc1cc(C)ccc1Cl)C(Cl)(Cl)Cl (stereo not drawn) | 4.12 |
| COP(=O)(OC)C(OC(=O)COc1cccc(C(F)(F)F)c1)c1cccc(Cl)c1 (stereo not drawn) | 4.84 |
| COP(=O)(OC)C(OC(=O)COc1cccc(C(F)(F)F)c1)c1ccc(Cl)c(Cl)c1 (stereo not drawn) | 5.08 |
| COP(=O)(OC)C(OC(=O)COc1cccc(C(F)(F)F)c1)c1ccc(C)cc1 (stereo not drawn) | 5.13 |
| COP(=O)(O)C(OC(=O)COc1ccc(Cl)cc1Cl)c1ccco1 (stereo not drawn) | 6.35 |
| COP(=O)(O)C(OC(=O)COc1ccc(Cl)cc1Cl)c1ccccn1 (stereo not drawn) | 6.24 |

| SMILES | pIC50 |
| --- | --- |
| COP(=O)(O)C(OC(=O)COc1ccc(Cl)cc1Cl)c1ccccc1 (stereo not drawn) | 6.02 |
| COP(=O)(O)C(OC(=O)COc1ccc(Cl)cc1Cl)c1ccccc1Cl (stereo not drawn) | 6.04 |
| COP(=O)(O)C(OC(=O)COc1ccc(Cl)cc1Cl)c1ccc(Cl)cc1 (stereo not drawn) | 5.88 |
| COP(=O)(O)C(OC(=O)COc1ccc(Cl)cc1Cl)c1ccc(Cl)cc1Cl (stereo not drawn) | 5.99 |
| COP(=O)(O)C(OC(=O)COc1ccc(Cl)cc1Cl)c1ccc(Cl)c(Cl)c1 (stereo not drawn) | 6.05 |
| COc1ccc(C(OC(=O)COc2ccc(Cl)cc2Cl)P(=O)(O)OC)cc1 (stereo not drawn) | 6.02 |
| COP(=O)(O)C(OC(=O)COc1ccc(Cl)cc1Cl)c1ccc(F)cc1 (stereo not drawn) | 6.11 |
| COP(=O)(O)C(OC(=O)COc1ccc(Cl)cc1Cl)c1cccc([N+](=O)[O-])c1 (stereo not drawn) | 5.91 |
| COP(=O)(O)C(OC(=O)COc1ccc(Cl)cc1Cl)c1ccc(C)cc1 (stereo not drawn) | 5.87 |
| COP(=O)(OC)C(C)OC(=O)COc1c(Cl)cccc1Cl (stereo not drawn) | 4.00 |
| COP(=O)(OC)C(OC(=O)COc1cccc(F)c1)c1cccs1 (stereo not drawn) | 3.90 |
| COP(=O)(OC)C(OC(=O)COc1ccc(F)cc1)c1cccs1 (stereo not drawn) | 5.58 |
| COP(=O)(OC)C(OC(=O)COc1ccc(Cl)cc1Cl)c1cccs1 (stereo not drawn) | 6.55 |
| COP(=O)(OC)C(OC(=O)COc1ccc(Cl)cc1)c1cccs1 (stereo not drawn) | 6.24 |
| COP(=O)(OC)C(OC(=O)COc1c(Cl)cccc1Cl)c1cccs1 (stereo not drawn) | 3.75 |
| COP(=O)(OC)C(OC(=O)COc1cccc(Cl)c1Cl)c1cccs1 (stereo not drawn) | 3.23 |
| COP(=O)(OC)C(OC(=O)COc1ccc(Cl)cc1C)c1cccs1 (stereo not drawn) | 6.33 |
| COP(=O)(OC)C(OC(=O)COc1ccc(Cl)c(C)c1)c1cccs1 (stereo not drawn) | 5.63 |
| COP(=O)(OC)C(OC(=O)COc1cc(C)ccc1Cl)c1cccs1 (stereo not drawn) | 4.29 |
| COP(=O)(OC)C(OC(=O)COc1cccc(F)c1)c1ccccc1 (stereo not drawn) | 3.95 |

| SMILES | pIC50 |
| --- | --- |
| COP(=O)(OC)C(OC(=O)COc1ccc(F)cc1)c1ccccc1 (stereo not drawn) | 5.82 |
| COP(=O)(OC)C(OC(=O)COc1ccc(Cl)cc1)c1ccccc1 (stereo not drawn) | 6.37 |
| COP(=O)(OC)C(OC(=O)COc1c(Cl)cccc1Cl)c1ccccc1 (stereo not drawn) | 4.07 |
| COP(=O)(OC)C(OC(=O)COc1cccc(Cl)c1Cl)c1ccccc1 (stereo not drawn) | 3.64 |
| COP(=O)(OC)C(OC(=O)COc1ccc(Cl)cc1C)c1ccccc1 (stereo not drawn) | 6.45 |
| COP(=O)(OC)C(OC(=O)COc1ccc(Cl)c(C)c1)c1ccccc1 (stereo not drawn) | 5.59 |
| COP(=O)(OC)C(OC(=O)COc1cc(C)ccc1Cl)c1ccccc1 (stereo not drawn) | 4.14 |
| COP(=O)(OC)C(OC(=O)COc1cccc(C(F)(F)F)c1)c1ccccc1Cl (stereo not drawn) | 5.10 |
| COP(=O)(OC)C(OC(=O)COc1cccc(C(F)(F)F)c1)c1ccc(Cl)cc1 (stereo not drawn) | 5.16 |
| COP(=O)(OC)C(OC(=O)COc1cccc(F)c1)c1ccco1 (stereo not drawn) | 4.17 |
| COP(=O)(OC)C(OC(=O)COc1ccc(F)cc1)c1ccco1 (stereo not drawn) | 5.74 |
| COP(=O)(OC)C(OC(=O)COc1ccc(Cl)cc1)c1ccco1 (stereo not drawn) | 6.19 |
| COP(=O)(OC)C(OC(=O)COc1ccc(Cl)cc1Cl)c1ccco1 (stereo not drawn) | 6.47 |
| COP(=O)(OC)C(OC(=O)COc1c(Cl)cccc1Cl)c1ccco1 (stereo not drawn) | 3.49 |
| COP(=O)(OC)C(OC(=O)COc1cccc(Cl)c1Cl)c1ccco1 (stereo not drawn) | 3.35 |
| COP(=O)(OC)C(OC(=O)COc1ccc(Cl)cc1C)c1ccco1 (stereo not drawn) | 5.42 |
| COP(=O)(OC)C(OC(=O)COc1ccc(Cl)c(C)c1)c1ccco1 (stereo not drawn) | 5.44 |
| COP(=O)(OC)C(OC(=O)COc1cc(C)ccc1Cl)c1ccco1 (stereo not drawn) | 4.06 |

From ChEMBL document CHEMBL3045289, “Molecular docking and three-dimensional quantitative structure-activity relationship studies on the binding modes of herbicidal 1-(substituted phenoxyacetoxy)alkylphosphonates to the E1 component of pyruvate dehydrogenase” (J Agric Food Chem, 2007)
